Data from ChEMBL document CHEMBL1125824, “New pepstatin analogues: synthesis and pepsin inhibition” (J Med Chem, 1991).
pIC50, pKi: −log10 of the molar value.

What was measured:
Pepsin A [1] = biological target: T1, Pepsin A (Sus scrofa, UniProt P00791); assay: Compound was measured for the inhibition of pepsin hydrolysis of hemoglobin.
Outline: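 Porcine pepsin acting on hemoglobin substrate (0.5% solution) with inhibitor in 0.02 M KCl–HCl, pH 2.0. Substrate and inhibitor were preincubated 3 min at 37 °C, then enzyme was added for 27 min at 37 °C. The reaction was quenched with 1.5 M perchloric acid, protein was spun out, and A280 was read minus a no-enzyme blank. Four replicates at ≥5 concentrations; IC50 from % inhibition vs log concentration.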

Pepsin A [2] = biological target: T1, Pepsin A; assay: Compound was measured for the apparent inhibition constant at pepsin
Outline: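 Apparent Ki from the pepsin–hemoglobin assay: pH 2.0 KCl–HCl buffer, 30 min total at 37 °C, perchloric acid quench, A280 of supernatant minus blank. IC50 came from % inhibition vs log [inhibitor], four replicates at ≥5 concentrations. Ki(app) was calculated as IC50 − 0.5[E]0, where [E]0 is the enzyme concentration.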

T1 sequence (P00791 whole entry): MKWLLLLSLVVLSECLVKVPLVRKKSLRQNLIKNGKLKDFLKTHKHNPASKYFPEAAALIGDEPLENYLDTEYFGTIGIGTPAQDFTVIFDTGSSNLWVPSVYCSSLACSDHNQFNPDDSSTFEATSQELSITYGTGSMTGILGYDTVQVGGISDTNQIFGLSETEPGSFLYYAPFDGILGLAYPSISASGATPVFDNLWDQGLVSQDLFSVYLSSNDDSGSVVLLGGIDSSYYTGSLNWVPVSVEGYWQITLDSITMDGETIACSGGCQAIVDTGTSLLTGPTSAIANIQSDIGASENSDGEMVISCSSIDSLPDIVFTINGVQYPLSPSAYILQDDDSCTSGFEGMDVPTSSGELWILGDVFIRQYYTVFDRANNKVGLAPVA

pIC50 (Pepsin A [1]) | pKi (Pepsin A [2]) | Structure (SMILES)
6.70 | 6.72 | CC(C)CC(NC(=O)[C@@H](NC(=O)[C@@H](NC(=O)OCc1ccccc1)C(C)C)C(C)C)C(O)CC(=O)O (stereo partly specified)
4.75 | 4.75 | CCCCC(NC(=O)[C@@H](NC(=O)[C@H](NC(=O)OCc1ccccc1)C(C)C)C(C)C)C(O)CC(=O)O (stereo partly specified)
3.46 | 3.46 | CC(C)[C@H](NC(=O)[C@H](NC(=O)OCc1ccccc1)C(C)C)C(=O)NC(c1ccccc1)C(O)CC(=O)O (stereo partly specified)
2.95 | 2.95 | CC(C)[C@H](NC(=O)OCc1ccccc1)C(=O)N[C@H](C(=O)NC(c1ccc(O)cc1)C(O)CC(=O)O)C(C)C (stereo partly specified)
8.00 |  | CCCCC(NC(=O)[C@@H](NC(=O)[C@@H](NC(=O)OCc1ccccc1)C(C)C)C(C)C)C(O)CC(=O)O (stereo partly specified)
6.38 | 6.39 | CC(C)[C@H](NC(=O)OCc1ccccc1)C(=O)N[C@H](C(=O)NC(c1ccccc1)C(O)CC(=O)O)C(C)C (stereo partly specified)
2.81 | 2.81 | CC(C)[C@H](NC(=O)[C@H](NC(=O)OCc1ccccc1)C(C)C)C(=O)NC(c1ccc(O)cc1)C(O)CC(=O)O (stereo partly specified)
4.40 | 4.40 | CC(C)CC(NC(=O)[C@@H](NC(=O)[C@H](NC(=O)OCc1ccccc1)C(C)C)C(C)C)C(O)CC(=O)O (stereo partly specified)
8.15 |  | CC(C)CC(=O)N[C@H](C(=O)N[C@H](C(=O)N[C@@H](CC(C)C)[C@@H](O)CC(=O)N[C@@H](C)C(=O)N[C@@H](CC(C)C)[C@@H](O)CC(=O)O)C(C)C)C(C)C [PEPSTATIN]
